Assay results published in ChEMBL document CHEMBL3421533, “The Discovery of Orally Bioavailable Tyrosine Threonine Kinase (TTK) Inhibitors: 3-(4-(heterocyclyl)phenyl)-1H-indazole-5-carboxamides as Anticancer Agents” (J Med Chem, 2015).
Calls of active or inactive are those of the source. No cut-off for these calls is given here.

Assays:
[1] = Antitumor activity against human HCT116 cells xenografted in nude mouse assessed as tumor growth inhibition at 30 mg/kg, po qd administered for 21 days measured on day 22 relative to vehicle-treated control; type: functional; details: HCT-116, read-out: TGI
[2] = target: T1, Dual specificity protein kinase TTK (Homo sapiens, UniProt P33981); experiment: Inhibition of TTK (unknown origin) using p38 MAPK as substrate by fluorescence assay
T1 sequence (P33981 whole entry): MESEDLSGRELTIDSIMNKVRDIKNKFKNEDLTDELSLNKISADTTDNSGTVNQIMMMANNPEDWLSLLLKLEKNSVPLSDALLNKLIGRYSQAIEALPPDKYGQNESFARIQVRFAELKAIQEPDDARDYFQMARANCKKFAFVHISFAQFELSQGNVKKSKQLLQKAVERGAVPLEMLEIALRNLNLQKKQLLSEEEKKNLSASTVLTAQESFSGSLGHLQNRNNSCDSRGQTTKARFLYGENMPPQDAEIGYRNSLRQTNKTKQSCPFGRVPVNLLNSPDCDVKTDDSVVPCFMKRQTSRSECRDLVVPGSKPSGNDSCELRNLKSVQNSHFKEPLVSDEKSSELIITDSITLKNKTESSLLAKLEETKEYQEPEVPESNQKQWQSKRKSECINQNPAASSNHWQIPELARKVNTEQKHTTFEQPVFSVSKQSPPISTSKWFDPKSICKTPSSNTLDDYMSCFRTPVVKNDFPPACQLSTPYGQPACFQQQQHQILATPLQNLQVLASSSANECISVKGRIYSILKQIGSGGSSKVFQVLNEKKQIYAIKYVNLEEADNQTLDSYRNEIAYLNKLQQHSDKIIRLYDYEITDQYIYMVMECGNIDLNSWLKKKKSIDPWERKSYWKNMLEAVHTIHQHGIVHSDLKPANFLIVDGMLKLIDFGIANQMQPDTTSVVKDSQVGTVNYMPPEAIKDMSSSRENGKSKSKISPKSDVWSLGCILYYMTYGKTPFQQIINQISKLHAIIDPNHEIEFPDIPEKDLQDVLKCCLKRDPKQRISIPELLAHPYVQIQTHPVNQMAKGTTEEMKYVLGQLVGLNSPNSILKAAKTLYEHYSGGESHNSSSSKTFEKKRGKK

[3] = Induction of apoptosis in human HCT116 cells assessed as upregulation of p53 level after 24 hrs; type: functional, cell-based; details: HCT-116
[4] = Cell cycle arrest in human HCT116 cells assessed as 8N cells at 0.1 uM measured at 48 hrs by flow cytometric analysis relative to control; type: functional, cell-based; details: HCT-116
Method in brief: (§1)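 HCT116 cells in 6-well plates were exposed to compound or DMSO for 48 h at 37 °C, 5% CO₂. Cells were trypsinized, fixed in cold 70% ethanol and stained overnight at 4 °C with 50 μg/mL propidium iodide plus RNaseA. DNA content was read by flow cytometry, and 8N and 16N fractions were normalized to the DMSO control.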

[5] = Cell cycle arrest in human HCT116 cells assessed as 8N cells at 3 uM measured at 48 hrs by flow cytometric analysis relative to control; type: functional, cell-based; details: HCT-116; method in brief: as §1
[6] = Cell cycle arrest in human HCT116 cells assessed as 8N cells at 0.05 uM measured at 48 hrs by flow cytometric analysis relative to control; type: functional, cell-based; details: HCT-116; method in brief: as §1
[7] = Cell cycle arrest in human HCT116 cells assessed as 16N cells at 0.1 uM measured at 48 hrs by flow cytometric analysis relative to control; type: functional, cell-based; details: HCT-116; method in brief: as §1
[8] = Cell cycle arrest in human HCT116 cells assessed as 16N cells at 3 uM measured at 48 hrs by flow cytometric analysis relative to control; type: functional, cell-based; details: HCT-116; method in brief: as §1
HCT-116 [9] = experiment: Induction of apoptosis in human HCT116 cells assessed as induction of PARP cleavage after 24 hrs; type: functional, cell-based
[10] = Induction of apoptosis in human HCT116 cells assessed as upregulation of phospho-H2AX level after 24 hrs; type: functional, cell-based; details: HCT-116
[11] = Cell cycle arrest in human HCT116 cells assessed as 16N cells at 0.2 uM measured at 48 hrs by flow cytometric analysis relative to control; type: functional, cell-based; details: HCT-116; method in brief: as §1
HCT-116 [12] = experiment: Induction of cytokinesis with gain or loss in chromosomes in human HCT116 cells at 500 nM after 28 hrs by DAPI-staining based fluorescence microscopic analysis; type: functional, cell-based
[13] = Cell cycle arrest in human HCT116 cells assessed as 8N cells at 1 uM measured at 48 hrs by flow cytometric analysis relative to control; type: functional, cell-based; details: HCT-116; method in brief: as §1
[14] = Cell cycle arrest in human HCT116 cells assessed as 16N cells at 1 uM measured at 48 hrs by flow cytometric analysis relative to control; type: functional, cell-based; details: HCT-116; method in brief: as §1
[15] = Cell cycle arrest in human HCT116 cells assessed as 16N cells at 0.5 uM measured at 48 hrs by flow cytometric analysis relative to control; type: functional, cell-based; details: HCT-116; method in brief: as §1
HCT-116 [16] = experiment: Cytotoxicity against human HCT116 cells assessed as decrease in cell viability after 24 hrs; type: functional, cell-based
[17] = Cell cycle arrest in human HCT116 cells assessed as 16N cells at 0.05 uM measured at 48 hrs by flow cytometric analysis relative to control; type: functional, cell-based; details: HCT-116; method in brief: as §1
[18] = Cell cycle arrest in human HCT116 cells assessed as 8N cells at 0.5 uM measured at 48 hrs by flow cytometric analysis relative to control; type: functional, cell-based; details: HCT-116; method in brief: as §1
[19] = Cell cycle arrest in human HCT116 cells assessed as 8N cells at 0.2 uM measured at 48 hrs by flow cytometric analysis relative to control; type: functional, cell-based; details: HCT-116; method in brief: as §1
[20] = Antitumor activity against human HCT116 cells xenografted in athymic CD1 nude mouse assessed as tumor growth inhibition at 100 mg/kg, po qd administered for 21 days measured 3 times per week during compound dosing relative to vehicle-treated control; type: functional; details: HCT-116, 504 h, read-out: TGI
Method in brief: (§2)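 HCT116 cells (5 million) were injected subcutaneously into the right flank of 6–8 week old female athymic CD-1 nude mice. At a mean tumor volume of 80–120 mm³, mice were randomized (n = 8). Dosing was oral, daily for 21 days, in 10% NMP/40% PEG400/50% DI water, at the MTD and ~2/3 MTD. Tumors were measured three times weekly, volume x²y/2, and TGI was taken against vehicle.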

[21] = Clearance in Sprague-Dawley rat at 1 mg/kg, iv by LC-MS/MS analysis; type: ADME, organism-based; design: dose 1 mg/kg, route intravenous; details: in vivo
Cytochrome P450 3A4 = Cytochrome P450 3A4 (Homo sapiens, UniProt P08684); experiment: Inhibition of human CYP3A4 using BFC as substrate preincubated for 10 mins followed by enzyme/substrate addition measured after 30 mins by fluorescence assay; type: ADME
[22] = target: T1, Dual specificity protein kinase TTK; experiment: Inhibition of amino terminal GST-fused full length human TTK using His6-SUMO-TTK-N as substrate preincubated for 15 mins prior to ATP addition by indirect ELISA detection system
[23] = Cytotoxicity against human OVCAR3 cells after 5 days by sulforhodamine B assay; type: functional, OVCAR-3
[24] = Oral bioavailability in Sprague-Dawley rat at 5 mg/kg by LC-MS/MS analysis; type: ADME, organism-based; details: in vivo
MDA-MB-468 = experiment: Cytotoxicity against human MDA-MB-468 cells after 5 days by sulforhodamine B assay; type: functional
Method in brief: (§3)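 Cancer lines were seeded at 800–6000 cells per well according to growth rate, 24 h before compound overlay. After culture, cells were fixed in situ and stained with sulforhodamine B. GI50 values were derived by curve fitting.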

[25] = AUCinfinity in Sprague-Dawley rat at 5 mg/kg, po by LC-MS/MS analysis; type: ADME, organism-based; design: time infinity, dose 5 mg/kg, route oral; details: plasma
[26] = AUCinfinity in Sprague-Dawley rat at 1 mg/kg, iv by LC-MS/MS analysis; type: ADME, organism-based; design: time infinity, dose 1 mg/kg, route intravenous; details: plasma
[27] = Antitumor activity against human HCT116 cells xenografted in athymic CD1 nude mouse assessed as tumor growth inhibition at 150 mg/kg, po qd administered for 21 days measured 3 times per week during compound dosing relative to vehicle-treated control; type: functional; details: HCT-116, 504 h, read-out: TGI; method in brief: as §2
Mus musculus [28] = experiment: Cmax in athymic CD1 nude mouse at 10 mg/kg, po by LC-MS/MS analysis; type: ADME, organism-based; design: dose 10 mg/kg, route oral; details: in vivo
Mus musculus [29] = experiment: AUCinfinity in athymic CD1 nude mouse at 10 mg/kg, po by LC-MS/MS analysis; type: ADME, organism-based, Plasma; design: time infinity, dose 10 mg/kg, route oral; details: in vivo
[30] = target: Aurora kinase B/Inner centromere protein (Homo sapiens, UniProt Q96GD4); experiment: Inhibition of AURKB/INCENP (unknown origin) preincubated for 15 mins prior to ATP addition by FRET-based homogenous assay; type: protein-complex assay
Method in brief: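 The enzyme was AURKB/INCENP in a FRET-based homogeneous assay run to kit specifications, with ATP at 128 μM. […] Each IC50 came from a single determination, reported with its standard fitting error.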

[31] = Half life in Sprague-Dawley rat at 1 mg/kg, iv by LC-MS/MS analysis; type: ADME, organism-based; design: dose 1 mg/kg, route intravenous; details: in vivo
[32] = Toxicity in po dosed athymic CD1 nude mouse assessed as body weight loss in excess 20% and deemed moribund administered as qd for 21 days measured 3 times per week during compound dosing; type: organism-based; details: in vivo
[33] = Cytotoxicity against human HCT116 cells after 5 days by sulforhodamine B assay; type: functional, HCT-116; method in brief: as §3
Liver microsome = experiment: Half life in rat liver microsomes at 1 uM by LC-MS analysis; type: ADME; details: microsomes, 1 µM
Liver = experiment: Half life in mouse liver microsomes at 1 uM by LC-MS analysis; type: ADME; details: microsomes, 1 µM

Aurora kinase B/Inner centromere protein, sequence (Q96GD4 whole entry): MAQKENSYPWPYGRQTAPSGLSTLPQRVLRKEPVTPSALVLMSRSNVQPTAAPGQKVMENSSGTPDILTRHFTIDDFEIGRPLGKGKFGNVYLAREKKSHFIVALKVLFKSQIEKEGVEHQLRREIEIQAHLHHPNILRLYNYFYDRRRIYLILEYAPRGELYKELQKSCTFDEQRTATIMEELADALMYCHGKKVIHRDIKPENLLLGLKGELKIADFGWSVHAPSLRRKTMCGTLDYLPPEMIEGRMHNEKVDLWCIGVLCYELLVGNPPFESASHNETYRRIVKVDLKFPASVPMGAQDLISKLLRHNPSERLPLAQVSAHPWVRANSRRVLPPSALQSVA
Aurora kinase B/Inner centromere protein, sequence (Q9NQS7 whole entry, further chain): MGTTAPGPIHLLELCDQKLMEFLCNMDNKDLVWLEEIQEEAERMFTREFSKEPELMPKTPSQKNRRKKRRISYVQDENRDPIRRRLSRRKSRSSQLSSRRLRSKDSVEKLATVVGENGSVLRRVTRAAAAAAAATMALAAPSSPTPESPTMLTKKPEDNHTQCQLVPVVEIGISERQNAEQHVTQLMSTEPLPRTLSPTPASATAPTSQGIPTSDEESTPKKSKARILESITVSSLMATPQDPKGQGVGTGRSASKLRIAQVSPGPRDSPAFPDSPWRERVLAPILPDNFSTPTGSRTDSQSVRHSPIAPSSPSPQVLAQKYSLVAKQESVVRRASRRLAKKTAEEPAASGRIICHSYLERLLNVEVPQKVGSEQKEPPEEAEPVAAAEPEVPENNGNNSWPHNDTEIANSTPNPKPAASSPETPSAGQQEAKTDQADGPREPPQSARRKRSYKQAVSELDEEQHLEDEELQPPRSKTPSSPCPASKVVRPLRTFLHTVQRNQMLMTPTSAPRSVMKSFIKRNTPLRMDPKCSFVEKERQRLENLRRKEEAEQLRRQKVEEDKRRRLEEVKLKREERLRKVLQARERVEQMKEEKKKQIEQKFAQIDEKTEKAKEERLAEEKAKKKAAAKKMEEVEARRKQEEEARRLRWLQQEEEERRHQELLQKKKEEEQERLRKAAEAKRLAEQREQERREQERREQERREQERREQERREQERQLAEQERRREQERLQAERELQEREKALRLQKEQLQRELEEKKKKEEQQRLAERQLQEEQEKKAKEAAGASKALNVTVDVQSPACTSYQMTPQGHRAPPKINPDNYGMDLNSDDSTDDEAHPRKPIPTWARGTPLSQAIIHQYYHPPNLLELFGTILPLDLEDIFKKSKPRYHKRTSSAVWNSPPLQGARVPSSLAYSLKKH
Cytochrome P450 3A4, sequence (P08684 whole entry, the tested form may be a part): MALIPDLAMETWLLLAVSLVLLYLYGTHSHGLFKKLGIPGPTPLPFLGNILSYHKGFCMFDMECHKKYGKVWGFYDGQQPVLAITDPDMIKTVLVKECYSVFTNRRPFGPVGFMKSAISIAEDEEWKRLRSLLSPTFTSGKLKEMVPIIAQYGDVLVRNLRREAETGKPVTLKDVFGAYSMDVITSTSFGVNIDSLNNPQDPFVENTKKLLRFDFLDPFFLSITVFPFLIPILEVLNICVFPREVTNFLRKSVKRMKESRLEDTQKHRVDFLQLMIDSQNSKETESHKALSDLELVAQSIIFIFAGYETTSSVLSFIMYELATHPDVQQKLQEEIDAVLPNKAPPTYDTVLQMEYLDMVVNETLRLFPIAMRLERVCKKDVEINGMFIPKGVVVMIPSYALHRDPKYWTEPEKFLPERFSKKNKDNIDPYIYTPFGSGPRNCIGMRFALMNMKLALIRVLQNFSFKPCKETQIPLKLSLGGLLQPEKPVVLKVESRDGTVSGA

`Cc1cc(N2CCOCC2)ccc1Nc1nc(NC2CCCCC2)c2nc[nH]c2n1` gave an inhibition in vivo at 30 mg/kg [1] of 49%.

In the case of `CC(C)(O)CNc1cc(NC2CCCCC2)nn2c(-c3ccc(C(=O)NC4CC4)cc3)cnc12`, the IC50 [2] is reported as 13 nM.

With `O=C(N[C@@H](c1ccccn1)C1CC1)c1ccc2[nH]nc(-c3ccc(N4[C@H]5CC[C@H]4CC(O)C5)cc3)c2c1` (stereo in doubt; 75) the Activity [3] was “Active”, the Activity [4] was 1.8% and the Activity [5] was 9.4%. It also gave an Activity [6] of 1%, an Activity [7] of 0.2% and an Activity [8] of 2.9%. For the same molecule, the Activity (HCT-116 [9]) was “Active”, the Activity [10] was “Active” and the Activity [11] was 1.4%. The Activity (HCT-116 [12]) was “Active”, the Activity [13] was 7.9% and the Activity [14] was 2.3%. The Activity [15] was 2.7%, the Activity (HCT-116 [16]) was “Active” and the Activity [17] was 0%. It also gave an Activity [18] of 8.3% and an Activity [19] of 5.8%.

For `O=C(N[C@H](c1ccccn1)C1CC1)c1ccc2[nH]nc(-c3ccc(N4[C@H]5CC[C@H]4CC(O)C5)cc3)c2c1` (stereo in doubt; 86), the inhibition in vivo at 100 mg/kg [20] was 5%, the clearance [21] was 46 mL/min/kg and the IC50 (Cytochrome P450 3A4) was 1700 nM. The IC50 [22] was 1.6 nM, the GI50 [23] was 170 nM and the bioavailability [24] was 24%. For the same molecule, the GI50 (MDA-MB-468) was 90 nM, the AUC(0-inf) [25] was 430 ng·h/mL and the AUC(0-inf) [26] was 360 ng·h/mL. For the same molecule, the inhibition in vivo at 150 mg/kg [27] was 53%, the Cmax (Mus musculus [28]) was 0.8 µg/mL and the AUC (Mus musculus [29]) was 1.6 µg·h/mL. For the same molecule, the IC50 [30] was 0.79 µM, the half-life [31] was 54 min and the MTD at 504 h [32] was 150 mg/kg.

Molecule `O=C(N[C@H](c1ccccn1)C1CCCC1)c1ccc2[nH]nc(-c3ccc(N4[C@H]5CC[C@H]4CC(O)C5)cc3)c2c1` (stereo in doubt; 88) has a GI50 [33] of 38 nM, an IC50 (Cytochrome P450 3A4) of 800 nM and an IC50 [22] of 1.8 nM. The GI50 [23] was 130 nM, the GI50 (MDA-MB-468) was 74 nM and the t1/2 (Liver microsome) was 21 min. The t1/2 (Liver) was 35 min and the IC50 [30] was 6.6 µM.
